Experimental findings from ChEMBL document CHEMBL2406979, “Antitumor activity of 2-hydroxycinnamaldehyde for human colon cancer cells through suppression of β-catenin signaling” (J Nat Prod, 2013) are described below.

The term IC50 denotes the point on the concentration scale where inhibition reaches its midpoint.

The structures appear in SMILES notation. Activity calls are given as the source filed them. The calls are words filed in the database; no cut-off is given here.

Data set [1] relates to HCT-116. Put plainly: Inhibition of Wnt/beta-catenin signaling pathway in human HCT116 cells assessed as downregulation of AXIN2 mRNA expression at 5 to 10 uM after 12 hrs by real-time PCR analysis. Type of data set: cell-based. The method, boiled down:
(§1)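 HCT116 cells treated 12 h. Total RNA by TRI reagent, reverse-transcribed, SYBR Green real-time PCR: 40 cycles of 95 °C 20 s, 56 °C 20 s, 72 °C 30 s. Fold change by 2^−ΔΔCT normalized to β-actin, relative to untreated control; quadruplicate.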
(Real-time PCR tracks product formation cycle by cycle.)

Data set [2] concerns HCT-116. Put plainly: Inhibition of Wnt/beta-catenin signaling pathway in human HCT116 cells assessed as downregulation of CCND1 protein expression at 5 to 10 uM after 24 to 48 hrs by Western blot analysis. Type of data set: cell-based. A digest of the protocol: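 HCT116 cells treated 24 or 48 h. Lysed in RIPA buffer; equal protein run on 8−13% SDS-PAGE, blotted to PVDF, probed for β-catenin, c-myc and cyclin D1, detected by ECL. β-Actin served as internal standard; four determinations.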

The subject of data set [3] is HCT-116. Briefly: Cytotoxicity against human HCT116 cells assessed as growth inhibition after 48 hrs by SRB assay. The data set is classed as functional, cell-based. The settings on record: HCT-116, 48 h. The method, boiled down: (§2)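 HCT116 cells seeded at 6 × 10^3/well and grown 24 h. Day-zero plates fixed; others exposed 24, 48 or 72 h. Fixed with 10% TCA, stained with 0.4% SRB in 1% acetic acid, dye taken up in 10 mM Tris pH 10.0, read at 515 nm. Proliferation % = (compound − day zero)/(control − day zero) × 100. IC50 by nonlinear regression; four determinations.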
Background: The SRB assay estimates cell density from bound dye.

For data set [4], the system named is HCT-116. Briefly: Inhibition of Wnt/beta-catenin codon 45 deletion mutant signaling pathway human HCT116 cells assessed as inhibition of TCF4 transcriptional activity after 24 hrs by TOPflash reporter gene assay. The data set is classed as cell-based. A digest of the protocol: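 HCT116 cells seeded at 1.5 × 10^4/well and lipofected after 24 h with 0.1 μg TOPflash (or FOPflash) plus 0.005 μg Renilla; no β-catenin/TCF4 added. Treated 24 h for 24 h. Dual luciferase, Renilla-normalized, relative to vehicle; means ± SD, n = 3, four separate determinations.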
In general terms: In a reporter assay the amount or activity of a reporter protein is the signal.

The subject of data set [5] is Mus musculus. Briefly: In vivo inhibition of Wnt/beta-catenin signaling pathway in human HCT116 cells xenografted in BALB/c-nu mouse assessed as downregulation of CMYC protein expression at 10 to 20 mg/kg, ip administered 3 times per week measured after 4 weeks by Western blot analysis. Type of data set: functional, organism-based. Particulars: HCT-116. A digest of the protocol:
(§3)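 Part of each frozen xenograft tumor was thawed on ice and hand-homogenized in Complete Lysis Buffer. Protein was quantified and aliquots stored at −80 °C. Western blot: SDS-PAGE, PVDF transfer, ECL detection, compared with vehicle-treated tumors.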

Data set [6] concerns HCT-116. Briefly: Inhibition of Beta-catenin/TCF complex binding to DNA in human HCT116 cells at 5 to 10 uM after 30 mins by electrophoretic mobility shift assay. The data set is classed as cell-based. A digest of the protocol:
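HCT116 cells (1 × 10^6) treated 30 min. Nuclear extract made by NP-40 hypotonic lysis, then 420 mM NaCl hypertonic extraction; protein by Bradford. Binding: 8 μg nuclear protein with 1.5 pmol biotin-labeled TCF binding probe, 15 °C for 30 min, read by EMSA against vehicle-treated cells.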

In data set [7] the test system is Mus musculus. Put plainly: Toxicity in BALB/c-nu mouse xenografted with human HCT116 cells assessed as change in body weight at 10 to 20 mg/kg, ip administered 3 times per week measured for 4 weeks. The data set is classed as organism-based, HCT-116. Set-up: dose 10-20 mg/kg, route intraperitoneal. Particulars: in vivo, 672 h. A digest of the protocol: (§4)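 Same HCT116 flank xenograft in female BALB/c-nu mice, five per group, dosed ip in 0.5% Tween 80/saline with vehicle controls. Toxicity was judged from lethality and body weight loss, with body weights tracked through the study.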

The test system of data set [8] is Mus musculus. Briefly: In vivo inhibition of Wnt/beta-catenin signaling pathway in human HCT116 cells xenografted in BALB/c-nu mouse assessed as downregulation of Ki-67 expression at 10 to 20 mg/kg, ip administered 3 times per week measured after 4 weeks by hematoxylin staining-based inverted phase-contrast microscopic analysis. Type of data set: functional, organism-based. Particulars: HCT-116. A digest of the protocol: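 Immunohistochemistry on xenograft tumor sections from ip-dosed mice. Ki-67 detected with anti-Ki67 antibody and an LSAB+ HRP system. Sections counterstained with hematoxylin and photographed under an inverted phase-contrast microscope at 200×.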

Data set [9] relates to Mus musculus. Put plainly: In vivo inhibition of Wnt/beta-catenin signaling pathway in human HCT116 cells xenografted in BALB/c-nu mouse assessed as downregulation of NKD1 mRNA expression at 10 to 20 mg/kg, ip administered 3 times per week measured after 4 weeks by real-time PCR analysis. The data set is classed as functional, organism-based. Particulars: HCT-116. A digest of the protocol:
(§5)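 Frozen tumors from ip-dosed HCT116 xenograft mice were extracted with TRI reagent and reverse-transcribed. SYBR Green real-time PCR run 40 cycles of 95/56/72 °C. Expression by 2^−ΔΔCT normalized to β-actin, relative to vehicle-treated controls; quadruplicate.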

The test system of data set [10] is HCT-116. Briefly: Antitumor activity against human HCT116 cells xenografted in BALB/c-nu mouse assessed as tumor growth inhibition at 10 mg/kg, ip administered 3 times per week for 4 weeks measured every 2 to 3 days during treatment relative to control. The data set is classed as functional. The settings on record: HCT-116, ip, route intraperitoneal, read-out: TGI. The method, boiled down:
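Female BALB/c-nu mice, 4−6 weeks old, acclimated one week, given 2 × 10^6 HCT116 cells sc in the flank. Dosing began near 100 mm3, about day 8; five mice per group. Dose in 0.5% Tween 80 in normal saline, 200 μL ip; controls got vehicle. Tumor volume by caliper = L × W × H/2. Study ended when control tumors averaged ~1300 mm3.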

Data set [11] deals with Mus musculus. Put plainly: Toxicity in BALB/c-nu mouse xenografted with human HCT116 cells assessed as overt toxicity at 10 to 20 mg/kg, ip administered 3 times per week measured for 4 weeks. The data set is classed as organism-based, HCT-116. Also on record: dose 10-20 mg/kg, route intraperitoneal. The settings on record: in vivo, 672 h. The method, boiled down:
as §4

Data set [12] deals with HCT-116. Put plainly: Cytotoxicity against human HCT116 cells assessed as growth inhibition after 24 to 72 hrs by SRB assay. Type of data set: functional, cell-based. A digest of the protocol:
as §2

Data set [13] deals with Mus musculus. Briefly: In vivo inhibition of Wnt/beta-catenin signaling pathway in human HCT116 cells xenografted in BALB/c-nu mouse assessed as downregulation of MMP7 mRNA expression at 10 to 20 mg/kg, ip administered 3 times per week measured after 4 weeks by real-time PCR analysis. The data set is classed as functional, organism-based. Particulars: HCT-116. The method, boiled down: as §5

The test system of data set [14] is HCT-116. Briefly: Inhibition of Wnt/beta-catenin signaling pathway in human HCT116 cells assessed as downregulation of PLAU mRNA expression at 5 to 10 uM after 12 hrs by real-time PCR analysis. The data set is classed as cell-based. The method, boiled down:
as §1

The subject of data set [15] is HCT-116. Put plainly: Inhibition of Wnt/beta-catenin signaling pathway in human HCT116 cells assessed as downregulation of DKK1 mRNA expression at 5 to 10 uM after 12 hrs by real-time PCR analysis. Type of data set: cell-based. The method, boiled down:
as §1

Data set [16] concerns HCT-116. Put plainly: Inhibition of Wnt/beta-catenin signaling pathway in human HCT116 cells assessed as downregulation of MMP7 mRNA expression at 5 to 10 uM after 12 hrs by real-time PCR analysis. Type of data set: cell-based. The method, boiled down:
as §1

The subject of data set [17] is Mus musculus. Put plainly: In vivo inhibition of Wnt/beta-catenin signaling pathway in human HCT116 cells xenografted in BALB/c-nu mouse assessed as downregulation of survivin protein expression at 10 to 20 mg/kg, ip administered 3 times per week measured after 4 weeks by Western blot analysis. Type of data set: functional, organism-based. The settings on record: HCT-116. The method, boiled down:
as §3

On to `O=C/C=C/c1ccccc1O` [2-HYDROXYCINNAMALDEHYDE], for which the inhibition entry in [1], in [2], in data set [5], in data set [6], in data set [8] and in [9] was “Active” throughout. For the same compound, the inhibition result in data set [13], in [14], in data set [15], in [16] and in [17] was “Active” throughout. Also, the IC50 in data set [3] stood at 6.62 µM. The inhibition result in [4] was “Dose-dependent effect”. The results for the Activity entry in [7], in data set [11] and in data set [12] were “Non-toxic”, “Non-toxic” and “Dose-dependent effect”, respectively. Also, the inhibition in vivo at 10 mg/kg in data set [10] is 52%.
